H69AR growth 86K – blocks growth of human H69AR lung tumor cells. H69AR lung tumor viability, ATP luminescence, 72 h; stronger effect = lower value. viability, % at 10 µM. AID 598. hit rate 6% among 85,000;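 active = viability at or below 40%; inactive = viability above 40%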;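 note: multidrug resistant small cell line overexpressing MRP-1 efflux transporter; 100% = mean luminescence of untreated control wells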
Fibroblast inh – blocks proliferation of human lung fibroblasts | LL 47 human lung fibroblast viability, ATP luminescence; stronger effect = lower value | viability, % at 10 µM | hit rate 1.1% among 85,000 | AID 719;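 active = viability at or below 50% in the single dose screen; inactive = viability above 50%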;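 note: compound exposure lasted 72 h before the ATP readout; 100% = median luminescence of untreated cell-only wells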
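Times – overnight cell rest, 72 h compound treatment at 37 °C · Test system – human lung fibroblast line LL 47, low passage · Amount – 1,150 cells in each well · Controls – cell-only wells, no compound · Doses – 0.1% DMSO in all compound wells · Measured by – CellTiter-Glo luminescence · Buffer or medium – IMEM plus 15% FBS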
HUVEC inhibit – inhibitors of human endothelial cell proliferation; HUVEC proliferation, CellTiter-Glo luminescence, 72 h; stronger effect = lower value; viability, % at 10 µM (by protocol); hit rate 1.1% among 86,000;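 active = viability at or below 30%; inactive = viability above 30%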;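 note: 100% = median luminescence of DMSO-only cell control wells on each plate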
HCT116 PTEN-null – suppresses growth of cells with PTEN deletion | viability, % at 10 µM | hit rate 1.2% among 140,000 | HCT116 PTEN-null viability, CellTiter-Glo, 60 h; stronger effect = lower value | AID 827;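 active = viability at or below a set limit, 4 SD under the median of all tested compounds, cut at about 3.7% in these data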;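 note: PTEN knockout HCT116 line with beta catenin targeted HCT116 as companion control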
HCT116 bCat-KO – beta-catenin-lacking colon tumor cell growth suppression; AID 818; HCT116 beta-catenin knockout viability, CellTiter-Glo, 60 h; stronger effect = lower value; hit rate 1.5% among 140,000; viability, % at 10 µM;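 active = viability at or under a set limit, the compound median less 4 SD, cut at about 6% in these data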;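 note: 0% = Hyamine 1622 control at 20 µM and 100% = untreated cell control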
Starred values were filed as active, the others as inactive; . = no result shown. This is one part of a sample in which hits are shown more often than they occur.

SMILES	H69AR growth 86K	Fibroblast inh	HUVEC inhibit	HCT116 PTEN-null	HCT116 bCat-KO
Cc1cccc2c1NC(=O)C2(c1ccc(O)cc1)c1ccc(O)cc1	.	.	.	64	56
CCOC(=O)N1CCN(C(=O)C2CCC(CNS(=O)(=O)c3ccc(Cl)cc3)CC2)CC1 (stereo unspecified)	82	97	97	104	104
Oc1c(C(Nc2ccccn2)c2ccccn2)ccc2cccnc12 (stereo unspecified)	6.4*	5.0*	55	2.5*	3.0*
COc1ccc(NC(=O)CN(C2CCCCC2)S(C)(=O)=O)cc1OC	84	96	99	100	112
COc1ccc(N(C(=O)c2ccco2)S(=O)(=O)c2cc(Cl)c(Cl)cc2Cl)cc1	20*	97	68	34	43
CCCc1nc2c(C)cc(C)cc2c(N)c1CC	.	.	.	40	37
Cc1ccc(Nc2ncccc2C(N)=O)cc1[N+](=O)[O-]	.	.	.	92	94
Cc1ccc(C(=O)/C=C/c2cn(CN3CCN(C)CC3)c3ccccc23)cc1	5.8*	89	64	72	70
Cc1cccc2cc(C(c3nnnn3Cc3ccccc3)N3CCCc4ccccc43)c(=O)[nH]c12 (stereo unspecified)	.	.	.	2.7*	1.8*
Cc1cc(=O)oc2cc(OCC(=O)N3CC(C)OC(C)C3)ccc12 (stereo unspecified)	93	104	94	102	92
CCc1nnc(NC(=O)c2c(O)c3cccc4c3n(c2=O)CC4)s1	1.8*	86	85	.	.
C/C(=N/NC(=O)c1ccc(Br)o1)C(C)C	.	.	.	104	82
CCOC(=O)N1CCC(NC(=O)c2ccc3c(c2)N(C)CCS3)CC1	37*	94	84	91	97
O=S(=O)(c1ccc(Cl)cc1)N1CCC(n2cnc3cc(C(F)(F)F)ccc32)CC1	35*	103	94	.	.
NC(=O)c1cc(-c2ccccc2)sc1NC(=O)CN1CCCCC1	.	.	.	47	48
CN(CC(=O)Nc1ccc(N2CCOCC2)cc1)CC(=O)Nc1ccc(Cl)cc1[N+](=O)[O-]	.	.	.	86	87
CCOc1ccc2nc(COC(=O)c3ccco3)c(C(C)=O)[n+]([O-])c2c1	77	106	85	91	98
CCOc1cc(S(=O)(=O)N2CC=C(c3ccc(F)cc3)CC2)c(OCC)cc1-n1cnnn1	12*	48*	63	34	38
O=S(=O)(NCC(c1ccco1)N1CCOCC1)c1ccc(Cl)cc1 (stereo unspecified)	.	.	.	99	81
CN(C)c1cc(-c2ccccc2)nc(N)n1	40*	92	72	48	55
CCOC(=O)c1cnc(SCC(=O)Nc2cc(C(F)(F)F)ccc2N2CCOCC2)nc1N	36*	65	47	76	76
CC(C)c1ccc(C2NC(=S)NC3=C2C(=O)CC(C)(C)C3)cc1 (stereo unspecified)	.	.	.	90	71
COc1ccc(/C=N/Nc2ccc([N+](=O)[O-])cc2)cc1Cn1cc([N+](=O)[O-])cn1	14*	92	48	93	89
CCn1c(C)nc2cc(-c3nc4n(n3)Cc3ccccc3-4)ccc21	16*	24*	26*	16	17
O=C1CSC(=S)N1c1cccnc1	101	103	94	100	110
SMILES	H69AR growth 86K	Fibroblast inh	HUVEC inhibit	HCT116 PTEN-null	HCT116 bCat-KO
Cc1ccc(Nc2nc(Nc3ccc(C)cc3)nc(SC3=NCCS3)n2)cc1	11*	88	76	3.5*	4.2*
O=S(=O)(NNc1ccc(Cl)nn1)c1ccc(F)cc1	.	.	.	87	78
COc1ccc(C(=O)N/N=C/c2sc3ccccc3c2O)cc1	.	.	.	3.5*	3.3*
CCOC(=O)CC(=O)CSc1nc2c(cc1C#N)CCC2	35*	101	76	36	24
O=C(CNc1ccccc1)N/N=C/c1ccc([N+](=O)[O-])o1	.	.	.	4	2.6*
COc1ccc(S(=O)(=O)N(C(C)=O)c2ccc(OC(C)=O)c3ccccc23)cc1[N+](=O)[O-]	.	.	.	2.8*	2.0*
NC(=O)SCC(=O)Nc1ccc(Cl)cc1	.	.	.	97	95
CCCCNC(=O)C(C#N)c1nc2ccccc2nc1N1CCCC1 (stereo unspecified)	100	96	105	90	97
CCOC(=O)c1nc2ccccc2nc1C	.	.	.	104	91
COC(=O)c1ccc(CO/N=C(\NC(C)=O)c2nonc2NC(C)=O)cc1	.	.	.	89	84
O=c1[nH]c(Nc2nc3ccccc3o2)nc2c1CCCC2	17*	5.6*	55	2.8*	3.3*
O=C(Cc1sc(-c2ccccc2Cl)nc1-c1ccccc1)Nc1ccc(F)cc1	11*	45*	79	85	79
Fc1ccccc1-c1nc(NCCCN2CCOCC2)c2ccccc2n1	50	105	86	84	79
COc1ccc(NCc2ccc([N+](=O)[O-])s2)cc1	.	.	.	68	62
Cc1ccc(NC(=O)C2C3CCCC2C3c2ccccc2)cc1 (stereo unspecified)	.	.	.	100	92
Nc1cc(Br)c(N)c(Br)c1	23*	97	92	98	94
CC(C)(C)NC(=O)CN(C(=O)Cn1nnc(-c2ccc(Cl)cc2)n1)C1CCN(Cc2ccccc2)CC1	46	91	30	28	1.6*
COc1cccc(C(=O)/C=C/Nc2cc(C)ccc2O)c1	8.9*	91	69	70	66
COc1ccc(Cc2nc(C(=O)Nc3ccc(Cl)cc3)cs2)cc1	100	112	21*	85	68
OCc1cn(-c2ccccc2)nc1-c1ccc(-c2nn(-c3ccccc3)cc2CO)cc1	81	93	80	94	89
CCCCCCn1nc(C(=O)Nc2nc3c(s2)CCCC3)c2ccccc2c1=O	.	.	.	83	81
O=C(NCCc1ccccc1F)C1CCCN1S(=O)(=O)c1ccc2ccccc2c1 (stereo unspecified)	101	99	88	94	93
CC(c1ccco1)N(C(=O)c1ccccc1NS(=O)(=O)c1ccc(Cl)c([N+](=O)[O-])c1)c1ccccn1 (stereo unspecified)	.	.	.	64	67
CCOC(=O)c1cc2c(N)c(C(=O)c3cc(C#N)c(SC)nc3C)sc2nc1C	16*	.	42	17	66
CCOC(=O)N1CCN(C(=O)CSCC(=O)N=c2sc3ccccc3n2C)CC1	88	99	100	100	100
Cc1ccnc(NC(=O)c2c(O)c3ccccc3n(C)c2=O)c1	5.7*	76	131	.	.
CCOn1c(=O)c(-c2cc3ccccc3o2)[n+]([O-])c2ccccc21	51	86	81	97	92
CC(C)OC(=O)c1c(NC(=O)CCn2nnc3ccccc32)sc2c1CCCC2	93	.	99	99	90
